Experimental data reported in ChEMBL document CHEMBL1149771, “Antimicrobial studies of 2,4-dichloro-5-fluorophenyl containing oxadiazoles” (2008).
In brackets after ≈: the same amount, converted by molar mass.

How the values were obtained:
Assay type in all cases: functional
[1] = system: Trichophyton mentagrophytes; assay: Antifungal activity against Trichophyton mentagrophytes at 37 degC after 3 to 4 days by agar dilution method; conditions: in the assay text read “agar diffusion method” for “agar dilution method”
Procedure, shortened: (§1)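 Agar well diffusion for fungi, compounds in DMSO. Sabouraud agar was adjusted to pH 5.7 and lawned with a saline spore suspension (a loopful in 3 ml). Plates were dried 1 h at 37 °C, then wells were punched. Incubation was 3–4 days at 37 °C, with controls in triplicate. Inhibition zones were measured against controls, with griseofulvin as standard.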

Klebsiella pneumoniae [2] = assay: Antibacterial activity against Klebsiella pneumoniae ATCC 25922 at 37 degC after 24 hrs by broth dilution method; conditions: recultured, in the assay text read “Klebsiella pneumoniae (recultured)” for “Klebsiella pneumoniae ATCC 25922”
Procedure, shortened: (§2)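 Broth dilution MIC. Nutrient broth held two-fold serial dilutions of compound and was inoculated with about 5 × 10⁵ c.f.u. of actively dividing bacteria. Cultures ran 24 h at 37 °C, with growth checked visually and spectrophotometrically. MIC was the lowest concentration arresting growth. Ciprofloxacin was the standard.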

Talaromyces marneffei [3] = assay: Antifungal activity against Penicillium marneffei at 35 degC after 48 hrs
Procedure, shortened: (§3)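 Fungicidal endpoint (MFC). 0.1 ml from each broth-dilution tube was spread on agar plates and c.f.u. counted after 48 h at 35 °C. MFC was the lowest concentration killing 99.9% of the inoculum.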

Talaromyces marneffei [4] = assay: Antifungal activity against Penicillium marneffei at 37 degC after 3 to 4 days by agar […] method; procedure, shortened: as §1
Escherichia coli [5] = assay: Antibacterial activity against Escherichia coli ATCC 25922 at 37 degC after 24 hrs by broth dilution method; conditions: ATCC 25922, 24 h; procedure, shortened: as §2
Klebsiella pneumoniae [6] = assay: Antibacterial activity against Klebsiella pneumoniae ATCC 25922 at 37 degC after 24 hrs by disc diffusion method
Procedure, shortened: (§4)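 Disc diffusion on nutrient agar. Plates were spread with 1–2 × […] c.f.u./ml inoculum (0.5 McFarland). Sterile 6.25 mm filter-paper discs were soaked in a known concentration of compound and placed on the agar. Plates were inverted and incubated 24 h at 37 °C. Inhibition zones (mm) were read against solvent and growth controls, with ciprofloxacin as reference.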

Staphylococcus aureus [7] = assay: Antibacterial activity against Staphylococcus aureus ATCC 25923 at 35 degC after 18 to 24 hrs
Procedure, shortened: (§5)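 Bactericidal endpoint (MBC) taken from the broth-dilution MIC tubes. 0.1 ml from each tube was spread on agar plates and c.f.u. counted after 18–24 h. MBC was the lowest concentration completely killing the bacteria.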

Aspergillus fumigatus [8] = assay: Antifungal activity against Aspergillus fumigatus at 35 degC after 48 hrs; procedure, shortened: as §3
Talaromyces marneffei [9] = assay: Antifungal activity against Penicillium marneffei at 35 degC after 48 hrs by broth dilution method
Procedure, shortened: (§6)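 Fungal MIC by broth dilution. Two-fold serial dilutions of compound in nutrient broth were inoculated with about 1.6 × 10⁴–6 × 10⁴ c.f.u./ml. Incubation was 48 h at 35 °C. MIC was the lowest concentration arresting fungal growth.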

Pseudomonas aeruginosa [10] = assay: Antibacterial activity against Pseudomonas aeruginosa ATCC 27853 at 37 degC after 24 hrs by broth dilution method; conditions: ATCC 27853, 24 h; procedure, shortened: as §2
Klebsiella pneumoniae [11] = assay: Antibacterial activity against Klebsiella pneumoniae ATCC 25922 at 35 degC after 18 to 24 hrs; conditions: recultured, in the assay text read “Klebsiella pneumoniae (recultured)” for “Klebsiella pneumoniae ATCC 25922”; procedure, shortened: as §5
Escherichia coli [12] = assay: Antibacterial activity against Escherichia coli ATCC 25922 at 37 degC after 24 hrs by disc diffusion method; procedure, shortened: as §4
[13] = system: Trichophyton mentagrophytes; assay: Antifungal activity against Trichophyton mentagrophytes at 35 degC after 48 hrs; procedure, shortened: as §3
Aspergillus fumigatus [14] = assay: Antifungal activity against Aspergillus fumigatus at 35 degC after 48 hrs by broth dilution method; procedure, shortened: as §6
Pseudomonas aeruginosa [15] = assay: Antibacterial activity against Pseudomonas aeruginosa ATCC 27853 at 37 degC after 24 hrs by disc diffusion method; procedure, shortened: as §4
Candida albicans [16] = assay: Antifungal activity against Candida albicans at 35 degC after 48 hrs; procedure, shortened: as §3
Candida albicans [17] = assay: Antifungal activity against Candida albicans at 37 degC after 3 to 4 days by agar dilution method; procedure, shortened: as §1
Escherichia coli [18] = assay: Antibacterial activity against Escherichia coli ATCC 25922 at 35 degC after 18 to 24 hrs; procedure, shortened: as §5
Candida albicans [19] = assay: Antifungal activity against Candida albicans at 35 degC after 48 hrs by broth dilution method; procedure, shortened: as §6
Staphylococcus aureus [20] = assay: Antibacterial activity against Staphylococcus aureus ATCC 25923 at 37 degC after 24 hrs by disc diffusion method; procedure, shortened: as §4
Aspergillus fumigatus [21] = assay: Antifungal activity against Aspergillus fumigatus at 37 degC after 3 to 4 days by agar […] method; procedure, shortened: as §1
Staphylococcus aureus [22] = assay: Antibacterial activity against Staphylococcus aureus ATCC 25923 at 37 degC after 24 hrs by broth dilution method; conditions: ATCC 25923, 24 h; procedure, shortened: as §2
[23] = system: Trichophyton mentagrophytes; assay: Antifungal activity against Trichophyton mentagrophytes at 35 degC after 48 hrs by broth dilution method; procedure, shortened: as §6
Pseudomonas aeruginosa [24] = assay: Antibacterial activity against Pseudomonas aeruginosa ATCC 27853 at 35 degC after 18 to 24 hrs; procedure, shortened: as §5

MIC (Klebsiella pneumoniae [2]) [µg/mL] | MIC (Escherichia coli [5]) [µg/mL] | MIC (Talaromyces marneffei [9]) [µg/mL] | MIC (Pseudomonas aeruginosa [10]) [µg/mL] | MIC (Aspergillus fumigatus [14]) [µg/mL] | MIC (Candida albicans [19]) [µg/mL] | MIC (Staphylococcus aureus [22]) [µg/mL] | MIC [23] [µg/mL] | Structure (SMILES) | MFC (Talaromyces marneffei [3]) [µg/mL] | inhibition zone (IZ) (Klebsiella pneumoniae [6]) [mm] | MBC (Staphylococcus aureus [7]) [µg/mL] | MFC (Aspergillus fumigatus [8]) [µg/mL] | MBC (Klebsiella pneumoniae [11]) [µg/mL] | inhibition zone (IZ) (Escherichia coli [12]) [mm] | MFC [13] [µg/mL] | MFC (Candida albicans [16]) [µg/mL] | MBC (Escherichia coli [18]) [µg/mL] | inhibition zone (IZ) (Staphylococcus aureus [20]) [mm] | inhibition zone (IZ) (Aspergillus fumigatus [21]) [mm] | MBC (Pseudomonas aeruginosa [24]) [µg/mL] | also measured
> 100 | 12.5 (≈ 32.2 µM) | 25 (≈ 64.5 µM) | > 100 | 25 (≈ 64.5 µM) | > 100 | 25 (≈ 64.5 µM) | > 100 | Cc1cc(OCc2nnc(-c3cc(F)c(Cl)cc3Cl)o2)ccc1Cl | 50 (≈ 129 µM) | 12 | 50 (≈ 129 µM) | 50 (≈ 129 µM) | > 100 | 15 | > 100 | > 100 | 100 (≈ 258 µM) | 10 | 8 | > 100 | Activity [1]: >100 µg/mL; inhibition zone (IZ) (Talaromyces marneffei [4]): 10 mm; Activity (Pseudomonas aeruginosa [15]): >100 µg/mL; Activity (Candida albicans [17]; in the assay text read “agar diffusion method” for “agar dilution method”): >100 µg/mL
12.5 (≈ 25 µM) | 6.25 (≈ 12.5 µM) | 6.25 (≈ 12.5 µM) | 6.25 (≈ 12.5 µM) | 6.25 (≈ 12.5 µM) | 12.5 (≈ 25 µM) | 6.25 (≈ 12.5 µM) | 6.25 (≈ 12.5 µM) | Fc1cc(-c2cc(-c3nnc(COc4ccc(Cl)cc4)o3)c3ccccc3n2)c(Cl)cc1Cl | 12.5 (≈ 25 µM) | 18 | 12.5 (≈ 25 µM) | 25 (≈ 49.9 µM) | 25 (≈ 49.9 µM) | 25 | 12.5 (≈ 25 µM) | 50 (≈ 99.9 µM) | 6.25 (≈ 12.5 µM) | 19 | 16 | 25 (≈ 49.9 µM) | inhibition zone (IZ) [1]: 15 mm; inhibition zone (IZ) (Talaromyces marneffei [4]): 20 mm; inhibition zone (IZ) (Pseudomonas aeruginosa [15]): 32 mm; inhibition zone (IZ) (Candida albicans [17]): 12 mm
25 (≈ 66.9 µM) | 6.25 (≈ 16.7 µM) | > 100 | 12.5 (≈ 33.5 µM) | 6.25 (≈ 16.7 µM) | 25 (≈ 66.9 µM) | 12.5 (≈ 33.5 µM) | 12.5 (≈ 33.5 µM) | Fc1cc(-c2nnc(COc3ccccc3Cl)o2)c(Cl)cc1Cl | > 100 | 12 | 50 (≈ 134 µM) | 12.5 (≈ 33.5 µM) | 50 (≈ 134 µM) | 18 | 50 (≈ 134 µM) | 50 (≈ 134 µM) | 12.5 (≈ 33.5 µM) | 15 | 19 | 25 (≈ 66.9 µM) | inhibition zone (IZ) [1]: 12 mm; Activity (Talaromyces marneffei [4]): >100 µg/mL; inhibition zone (IZ) (Pseudomonas aeruginosa [15]): 15 mm; inhibition zone (IZ) (Candida albicans [17]): 10 mm
